Assay results pooled from the literature.
Lines come from different studies, so protocols differ.
Sample: plasma

With NS(=O)(=O)c1ccc(NC(=O)Nc2ccc(F)cc2)cc1 the AUC(0-t) was 70700 ng·h/mL (human; oral; 1000 mg; multiple doses, once daily).
CCNCCCNC/C=C\CNCCCNCC has an AUC(0-t) of 79.8 ng·h/mL (human; intravenous; 50 mg; patients, infusion).
For C[C@@H](Oc1ccc(S(C)(=O)=O)cc1C(=O)N1C[C@@H]2C[C@]2(c2cc(C(F)(F)F)on2)C1)C(F)(F)F, the AUC(0-t) was 8.7 µM·h (human; oral; 25 mg; fasted, tablet).
With Nc1cc(C(F)(F)F)c(-c2cc(N3CCOCC3)nc(N3CCOCC3)n2)cn1 the AUC(0-t) was 3830 ng·h/mL (human; oral; 50 mg/day; patients).
With COc1cc(N2CCC(N3CCN(C)CC3)CC2)ccc1Nc1ncnc(Nc2ccccc2S(=O)(=O)C(C)C)n1 the AUC(0-t) was 4640 ng·h/mL (human; oral; 50 mg; multiple doses, patients).
With CO[C@H]1CC[C@H](N2C(=O)CNc3ncc(-c4ccc(C(C)(C)O)nc4)nc32)CC1 the AUC(0-t) was 299 ng·h/mL (human; oral; 7.5 mg; multiple doses, patients).
For CCCCC1=NC2(CCCC2)C(=O)N1Cc1ccc(-c2ccccc2S(=O)(=O)Nc2noc(C)c2C)c(COCC)c1, the AUC(0-t) was 50500 ng·h/mL (human; oral; 200 mg; single dose, fed, healthy volunteers, tablet).
COCCOc1cnc2ccn([C@H](C)c3nnc4c(F)cc(-c5cnn(C)c5)cn34)c(=O)c2c1 has an AUC(0-t) of 36900 ng·h/mL (human; oral; 200 mg; multiple doses, once daily, patients).
With CCOc1cc([C@@H](CS(C)(=O)=O)N2C(=O)c3cccc(NC(C)=O)c3C2=O)ccc1OC the AUC(0-t) was 2190 ng·h/mL (human; oral; 30 mg; single dose, healthy volunteers).
Oc1cc(O)c2c(c1)O[C@@H](c1ccc(O)c(O)c1)[C@@H](O)C2 gave an AUC(0-t) of 6.9 ng·h/mL (human; oral; 30 mg; single dose).
For O=C(/C=C/c1cccc(S(=O)(=O)Nc2ccccc2)c1)NO, the AUC(0-t) was 54700 ng·h/mL (human; intravenous; 1800 mg/m²; patients).
The AUC(0-t) of CO[C@@H]1[C@H](OC(=O)N2CC(CCN3CCOCC3)C2)CC[C@]2(CO2)[C@H]1[C@@]1(C)O[C@@H]1CC=C(C)C is reported as 8.07 ng·h/mL (human; subcutaneous; 2.4 mg; single dose, healthy volunteers).
The AUC(0-t) of COc1cc2c(cc1OC)CN(CCc1ccc(NC(=O)c3cc(OC)c(OC)cc3NC(=O)c3cnc4ccccc4c3)cc1)CC2 is reported as 10.5 µM·h (human; intravenous; 1.5 mg/kg; patients).
CC(C)(O)c1ccccc1-c1ccc2[nH]c(/C=C/c3ccc(C(F)(F)F)cc3)nc2c1 has an AUC(0-t) of 5740 ng·h/mL (male human; oral; 225 mg; single dose, fasted).
C[C@@]1(c2cc(NC(=O)c3ccc(C#N)cn3)ccc2F)C=CSC(N)=N1 gave an AUC(0-t) of 1000 ng·h/mL (human; oral; 10 mg; single dose).
With COc1ccc([C@@H]2CN(C(=O)[C@@H](O)CO)C[C@@]2(C)[C@@H](C)O)cc1OC1CN(c2ccc(C)cn2)C1 the AUC(0-t) was 52.7 ng·h/mL (human; oral; 0.1 mg; single dose, healthy volunteers).
With COc1cc2c(Nc3ccc(Br)cc3F)ncnc2cc1OCC1CCN(C)CC1 the AUC(0-t) was 15500 ng·h/mL (human; oral; 85 mg/m²; multiple doses, patients).
O=C(O)C[C@H](O)C[C@H](O)/C=C/c1c(C2CC2)nc2ccccc2c1-c1ccc(F)cc1 has an AUC(0-t) of 243 ng·h/mL (human; oral; 2 mg; single dose, fasted, healthy volunteers, tablet).
For CC(C)n1cc(C#N)c2cc(-n3cc(C(=O)O)cn3)ccc21, the AUC(0-t) was 98800 ng·h/mL (male human; oral; 600 mg; single dose, fasted, healthy volunteers).
COc1ccc(-n2nc(C(N)=O)c3c2C(=O)N(c2ccc(N4CCCCC4=O)cc2)CC3)cc1 has an AUC(0-t) of 2480 ng·h/mL (human; oral; 10 mg; single dose, healthy volunteers).
With FC(F)(F)c1ccc(CNc2ccc(Cc3c[nH]c4ncc(Cl)cc34)cn2)cn1 the AUC(0-t) was 28700 ng·h/mL (human; oral; 1600 mg; multiple doses, patients).
CNCC[C@H](Oc1cccc2ccccc12)c1cccs1 gave an AUC(0-t) of 135 ng·h/mL (female human; oral; 30 mg; multiple doses, once daily).
For Cc1nc(NC(=O)N2CCC[C@H]2C(N)=O)sc1-c1ccnc(C(C)(C)C(F)(F)F)c1, the AUC(0-t) was 25300 ng·h/mL (human; oral; 270 mg; patients).
For CC(=O)Oc1ccccc1C(=O)O, the AUC(0-t) was 2630 ng·h/mL (human; oral; 650 mg; healthy volunteers).
For OC[C@H]1O[C@@H](c2ccc(Cl)c(Cc3ccc(O[C@H]4CCOC4)cc3)c2)[C@H](O)[C@@H](O)[C@@H]1O, the AUC(0-t) was 0.402 µM·h (human; oral; 2.5 mg; single dose).
C#Cc1cccc(Nc2ncnc3cc(OCCOC)c(OCCOC)cc23)c1 gave an AUC(0-t) of 12.5 µM·h (human; oral; 50 mg; patients).
With C[C@@H](Nc1cc(F)cc(F)c1)c1cc(C(=O)N(C)C)cc2c(=O)cc(N3CCOCC3)oc12 the AUC(0-t) was 6710 ng·h/mL (human; oral; 180 mg; single dose, patients).
